IC50 data for 16 compounds are collected here from ChEMBL document CHEMBL2034945, “Bioactive quassinoids from the seeds of Brucea javanica” (J Nat Prod, 2012).

Some results are limits rather than exact numbers.

Holding throughout (assay type): functional, cell-based
In one assay the test system is HCT-8. Put plainly: Cytotoxicity against human HCT8 cells by MTT assay. The method in brief: (§1)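 Colorimetric MTT assay on human cancer lines: HCT-8 colon, HepG2 hepatoma, BGC-823 gastric, A549 lung epithelial and SKOV3 ovarian. Paclitaxel was the positive control. IC50 was reported.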
In general terms: Tetrazolium dyes change colour on reduction, which living cells bring about.

For the next assay, the system named is BGC-823. Put plainly: Cytotoxicity against human BGC823 cells by MTT assay. The method in brief: as §1
The subject of another assay is SK-OV-3. Put plainly: Cytotoxicity against human SKOV3 cells by MTT assay. The method in brief: as §1
Another assay relates to HepG2. Put plainly: Cytotoxicity against human HepG2 cells by MTT assay. The method in brief: as §1
The test system of the next assay is A549. The assay can be described thus: Cytotoxicity against human A549 cells by MTT assay. An outline of the steps:
as §1

Assay [1] in a line: Antiinflammatory activity in rat polymorphonuclear leukocytes assessed as inhibition of LPS-stimulated nitric oxide production after 20 mins by Griess method. An outline of the steps:
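Rat polymorphonuclear leukocytes were stimulated with LPS, and nitric oxide in the culture supernatant was measured by Griess reaction. Supernatant or sodium nitrite standard was mixed 1:1 with Griess reagent (0.1% N-(1-naphthyl)ethylenediamine dihydrochloride plus 1% sulfanilamide in 5% phosphoric acid, combined within 1 h of preparation). After 20 min at room temperature, absorbance was read at 540 nm. Dexamethasone was the positive control. IC50 was reported.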

As a reminder, the IC50 is the midpoint of a concentration-inhibition curve. For `CC1=CC(=O)[C@@H](O)[C@]2(C)[C@H]3[C@@H](O)[C@H](O)[C@]4(C)OC[C@@]35[C@@H](C[C@@H]12)OC(=O)[C@H](O)[C@]54O` [BRUCEINE D], the IC50 in the assay with HCT-8 is 2 µM; in the assay with BGC-823 it was 1.2 µM; with SK-OV-3, 0.76 µM; in the assay on HepG2, 1.2 µM; with A549 it was 3.9 µM.
Take `COC(=O)[C@@]12OC[C@]34[C@H]([C@@H](O)[C@@H]1O)[C@@]1(C)CC(=O)C(O)=C(C)[C@@H]1C[C@H]3OC(=O)[C@H](OC(C)=O)[C@@H]24` [BRUCEINE B]: the IC50 in the assay with HCT-8 worked out at 2 µM; in assay [1], 1.9 µM; in the assay on BGC-823, 0.81 µM; in the assay on SK-OV-3, 0.12 µM; in the assay on HepG2 it was 0.81 µM; in the assay on A549 it was 1.3 µM.
Turning to `CC1=C[C@H](O)[C@@H](O)[C@]2(C)[C@H]3[C@@H](O)[C@H](O)[C@@]4(C)OC[C@@]35[C@@H](C[C@@H]12)OC(=O)[C@H](O)[C@]54O` [BRUCEINE E], the IC50 in the assay on HCT-8 was 6.7 µM; in assay [1], 5 µM; with BGC-823 it was 2.2 µM; in the assay with SK-OV-3 it was 2.2 µM; in the assay with HepG2 it was 2.9 µM; with A549, over 10 µM.
Turning to `CC1=CC(=O)[C@@H](O)[C@]2(C)[C@H]3[C@@H](O)[C@H](O)[C@@]4(CO)OC[C@@]35[C@@H](C[C@@H]12)OC(=O)[C@H](O)[C@]54O` [BRUCEINE H], the IC50 was 1.3 µM with HCT-8; 2.1 µM in the assay on BGC-823; 0.33 µM with SK-OV-3; 2.8 µM in the assay with HepG2; 9.3 µM in the assay on A549.
`C[C@@H]1C[C@H]2[C@@H]3CCC4=CC(=O)C=C[C@]4(C)[C@@]3(F)[C@@H](O)C[C@]2(C)[C@@]1(O)C(=O)CO` [DEXAMETHASONE]: the IC50 in assay [1] was determined as 0.0023 µM.
`COC(=O)[C@]12OC[C@@]34[C@H](C[C@H]5[C@H](C)C(=O)C(O[C@@H]6O[C@H](CO)[C@@H](O)[C@H](O)[C@H]6O)=C[C@]5(C)[C@H]3[C@@H](O)[C@@H]1O)OC(=O)[C@H](OC(=O)/C=C(\C)C(C)C)[C@@H]24` [BRUCEANTINOSIDE A]: the IC50 in the assay on HCT-8, with BGC-823, in the assay on SK-OV-3, in the assay with HepG2 and in the assay on A549 was over 10 µM each time.
With `COC(=O)[C@@]12OC[C@]34[C@H]([C@@H](O)[C@@H]1O)[C@@]1(C)C[C@H](O)C(=O)[C@@H](C)[C@@H]1C[C@H]3OC(=O)[C@H](OC(=O)C=C(C)C)[C@@H]24` [JAVANICOLIDE H], the IC50 in the assay on HCT-8 was over 10 µM; with BGC-823, 0.52 µM; with SK-OV-3 it was 0.23 µM; in the assay on HepG2 it was over 10 µM; in the assay on A549, 0.95 µM.
As to `COC(=O)C[C@]1(C)[C@H]2[C@@H](O)[C@H](O)[C@@]3(C(=O)OC)OC[C@@]24[C@@H](C[C@H]1C(C)=O)OC(=O)[C@H](OC(=O)C=C(C)C)[C@@H]34` [BRUCEANIC ACID E METHYL ESTER], the IC50 in the assay with HCT-8, with BGC-823, in the assay with SK-OV-3, in the assay with HepG2 and in the assay on A549 was over 10 µM in each case.
`CC(=O)[C@@H]1C[C@H]2OC(=O)[C@H](OC(=O)C=C(C)C)[C@H]3[C@]4(C(=O)O)OC[C@]23[C@H]([C@@H](O)[C@@H]4O)[C@@]1(C)CC(=O)O` [BRUCEANIC ACID F]: the IC50 in the assay on HCT-8, in the assay with BGC-823, in the assay on SK-OV-3, in the assay with HepG2 and with A549 was over 10 µM in each case.
For `CC(=O)O[C@H]1C(=O)[C@@]2(C)[C@H]([C@H](OC(=O)c3ccccc3)[C@]3(O)C[C@H](OC(=O)[C@H](O)[C@@H](NC(=O)c4ccccc4)c4ccccc4)C(C)=C1C3(C)C)[C@]1(OC(C)=O)CO[C@@H]1C[C@@H]2O` [PACLITAXEL], in the assay on SK-OV-3, the IC50 is under 0.0001 µM.
Regarding `COC(=O)[C@@]12OC[C@@]34[C@@H](CC5=C(C)C(=O)C(O)=C[C@]5(C)[C@H]3[C@@H](O)[C@@H]1O)OC(=O)[C@H](OC(=O)C=C(C)C)[C@@H]24` [DEHYDROBRUSATOL], the IC50 is over 10 µM in the assay on HCT-8; 4.8 µM in the assay on BGC-823; 2.5 µM with SK-OV-3; 3.3 µM in the assay with HepG2; 7.3 µM with A549.
The matching figures for `COC(=O)[C@@]12OC[C@]34[C@H]([C@@H](O)[C@@H]1O)[C@@]1(C)C=C(O[C@@H]5O[C@H](CO)[C@@H](O)[C@H](O)[C@H]5O)C(=O)[C@@H](C)[C@@H]1C[C@H]3OC(=O)[C@H](OC(=O)C=C(C)C)[C@@H]24` [BRUCEOSIDE A]: over 10 µM, over 10 µM, over 10 µM, over 10 µM and over 10 µM.
The matching figures for `COC(=O)[C@@]12OC[C@]34[C@H]([C@@H](O)[C@@H]1O)[C@@](C)(CC(=O)O)[C@H](C(C)=O)C[C@H]3OC(=O)[C@H](OC(=O)C=C(C)C)[C@@H]24` [BRUCEANIC ACID E]: over 10 µM, over 10 µM, over 10 µM, over 10 µM and over 10 µM.
Take `COC(=O)[C@@]12OC[C@]34[C@H]([C@@H](O)[C@@H]1O)[C@@]1(C)CC(=O)[C@H](O)[C@@H](C)[C@@H]1C[C@H]3OC(=O)[C@H](OC(=O)C=C(C)C)[C@@H]24` [JAVANICOLIDE E]: the IC50 was over 10 µM with HCT-8; 1.43 µM with BGC-823; 1.49 µM with SK-OV-3; over 10 µM in the assay with HepG2; 6.36 µM in the assay with A549.
With `COC(=O)[C@@]12OC[C@]34[C@H]([C@@H](O)[C@@H]1O)[C@@](C)(CC(=O)O)[C@H]([C@@H](C)C(=O)O)C[C@H]3OC(=O)[C@H](OC(=O)C=C(C)C)[C@@H]24` [JAVANIC ACID A], the IC50 in the assay with HCT-8, in the assay with BGC-823, with SK-OV-3, with HepG2 and with A549 was over 10 µM in each case.
In the case of `COC(=O)[C@@H](C)[C@@H]1C[C@H]2OC(=O)[C@H](OC(=O)C=C(C)C)[C@H]3[C@]4(C(=O)OC)OC[C@]23[C@H]([C@@H](O)[C@@H]4O)[C@@]1(C)CC(=O)O`, the IC50 with HCT-8, in the assay with BGC-823, in the assay on SK-OV-3, with HepG2 and in the assay on A549 was over 10 µM throughout.
